Assay results published in ChEMBL document CHEMBL1137201, “A virtual screening approach to finding novel and potent antagonists at the melanin-concentrating hormone 1 receptor” (J Med Chem, 2004).

These molecules were tested against T1, Melanin-concentrating hormone receptor 1 (Homo sapiens, UniProt Q99705) (assay: Inhibition of Melanin-concentrating hormone 1 receptor expressed in CHO cells).
Type: cell-based

T1 sequence (Q99705 whole entry): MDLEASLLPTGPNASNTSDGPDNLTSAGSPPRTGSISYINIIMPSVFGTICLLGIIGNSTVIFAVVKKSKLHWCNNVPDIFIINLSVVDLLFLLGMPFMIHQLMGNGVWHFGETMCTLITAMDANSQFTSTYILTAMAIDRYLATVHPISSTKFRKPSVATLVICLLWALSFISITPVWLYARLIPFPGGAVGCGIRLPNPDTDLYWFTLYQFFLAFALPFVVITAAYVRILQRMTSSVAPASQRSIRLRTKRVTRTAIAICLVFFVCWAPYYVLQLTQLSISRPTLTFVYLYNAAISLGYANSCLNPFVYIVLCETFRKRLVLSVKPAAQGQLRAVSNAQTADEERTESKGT

First: CCN1CCN(c2cc(C)c3cc(NC(=O)COc4cccc(C)c4)ccc3n2)CC1
Second: CCN1CCN(c2cc(C)c3cc(NC(=O)CCc4ccc(OC)cc4)ccc3n2)CC1
The IC50 of the first is 9-fold higher: 6600 nM for the first, 730 nM for the second. The second is the more potent here.

Going from `O=C(CNC(=O)OCc1ccccc1)NCC(CCCN1CCC(c2ccccc2)CC1)(c1ccccc1)c1ccccc1` to `O=C1c2cc(OCCC3CCN(Cc4ccc(C5=NCCN5)cc4)CC3)ccc2CCCN1Cc1ccccc1`, the IC50 rises from 5 nM to 300 nM (60-fold).

Going from `CCN1CCN(c2cc(C)c3cc(NC(=O)C(C)Oc4ccc(Cl)cc4Cl)ccc3n2)CC1` (stereo not given) to `Cc1cc(N2CCN(C)CC2)nc2ccc(NC(=O)C(C)Oc3ccc(Cl)cc3Cl)cc12` (stereo not given), the IC50 rises from 230 nM to 790 nM (3.4-fold).

Going from `CCN1CCN(c2cc(C)c3cc(NC(=O)CSc4ccncc4)ccc3n2)CC1` to `COc1ccc(CCC(=O)Nc2ccc3nc(N4CCN(C)CC4)cc(C)c3c2)cc1`, the IC50 falls from 8200 nM to 250 nM (33-fold).

Work on `CN(C)CC1CCc2cc(NC(=O)c3ccc(-c4ccc(F)cc4)cc3)ccc2C1` (stereo not given) yielded an IC50 of 5.5 nM.

Each molecule was assayed against T1, Melanin-concentrating hormone receptor 1 (assay: Percent inhibition of Melanin-concentrating hormone 1 receptor expressed in CHO cells at 10 uM).
Type: cell-based
Method in brief: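 Same SPA radioligand binding setup: CHO MCH-1R membranes with 0.4 nM 125I-[Phe13,Tyr19]-MCH and WGA beads, 1 h at room temperature, 1 μM MCH for nonspecific binding. Compounds were screened at a single 10 μM concentration, and actives were retested in duplicate at 10 μM. Read-out is percent inhibition of specific binding.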

For `Cc1cc(N2CCN(C)CC2)nc2ccc(NC(=O)CCC3CCCC3)cc12`, the inhibition was 11.6%.

The molecules below were run against T1, Melanin-concentrating hormone receptor 1 (assay: (§1) Binding affinity for Melanin-concentrating hormone 1 receptor expressed in CHO cells).
Type: cell-based
Method in brief: (§2)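 Scintillation proximity binding: CHO membranes (5 μg) overexpressing MCH-1R with wheat germ agglutinin SPA beads and 0.4 nM 125I-[Phe13,Tyr19]-MCH, 1 h at room temperature. Nonspecific binding was taken with 1 μM MCH. Bound label was scintillation-counted. IC50 came from six-point semilog concentration–response curves.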

Compared with `O=C(CCCN1CCC(O)(c2ccc(Cl)cc2)CC1)c1ccc(Cl)cc1`, `CCCCN(CCCC)c1ccc(CNC[C@H]2CC[C@H](N(C)C(=O)c3cccc4ccccc34)CC2)cc1` is 32-fold higher in Kb: 9 nM for the first, 284 nM for the second.

What follows are molecules tested against T1, Melanin-concentrating hormone receptor 1 (assay: as §1).
Type: cell-based
Method in brief: as §2

`CC[C@H](NC(=O)c1ccc(CC2CCN(Cc3ccc4c(c3)OCO4)CC2)cc1)c1ccc(C(=O)OC)cc1` and `CC(=O)N[C@@H]1CCN(CCCCN(C(=O)Nc2ccc(F)c(Cl)c2)c2ccc(-c3cccc(C#N)c3)cc2)C1` cannot be ordered by Ki: at most 1500 nM for the first, under 100 nM for the second.

With `COc1cc(N2CCN(C[C@H]3C[C@@H]3c3ccccc3)CC2)ccc1Br` the Ki was under 1000 nM.
